pIC50: −log10 of the molar value.
Tests used:
[1] = Drug concentration in ovariectomized nu/nu mouse plasma assessed (3-(4-morpholinopyrido [3',2':4,5] furo [3,2-d] pyrimidin-2-yl)phenyl)boronic acid at 10 mg/kg, po measured after 3 hrs by UHPLC-MS analysis; assay type: ADME, organism-based; details: in vivo
Outline: (§1)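 Female ovariectomized Nu/Nu mice, 4–6 weeks old, n = 5 per group. Single 10 mg/kg oral gavage in 5% DMSO/40% PEG 400/55% saline. Orbital-sinus blood was taken at 0.5, 1, 3, 8 and 24 h, one sampling per group, into EDTA. Plasma was spun at 4 °C and stored at −80 °C. The prodrug's boronic acid metabolite and phenol were quantified by C18 UHPLC–TSQ MS/MS with an acetonitrile/water 0.05% formic acid gradient.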

[2] = Drug concentration in ovariectomized nu/nu mouse plasma assessed (3-(4-morpholinopyrido [3',2':4,5] furo [3,2-d] pyrimidin-2-yl)phenyl)boronic acid at 10 mg/kg, po measured after 8 hrs by UHPLC-MS analysis; assay type: ADME, organism-based; details: in vivo; outline: as §1
[3] = Drug concentration in ovariectomized nu/nu mouse plasma assessed (3-(4-morpholinopyrido [3',2':4,5] furo [3,2-d] pyrimidin-2-yl)phenyl)boronic acid at 10 mg/kg, po measured after 1 hr by UHPLC-MS analysis; assay type: ADME, organism-based; details: in vivo; outline: as §1
CWR22R = experiment: Antiproliferative activity against human 22Rv1 cells assessed as reduction in cell viability incubated for 4 days by coulter counter method; assay type: functional, cell-based; details: 22Rv1, 96 h
Outline: (§2)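 Cancer cells were seeded at 50,000 per well in DMEM with 5% FBS. They were exposed to six compound doses for 4 days, with DMSO as vehicle control and a reference inhibitor as positive control. Cells were counted by Coulter counter. Survival ratio is treated cell number over vehicle cell number. IC50 was taken from dose–response curves. Triplicate experiments.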

[4] = Cmax in ovariectomized nu/nu mouse assessed (3-(4-morpholinopyrido [3',2':4,5] furo [3,2-d] pyrimidin-2-yl)phenyl)boronic acid at 10 mg/kg, ip measured upto 24 hrs by UHPLC-MS analysis; assay type: ADME, organism-based; parameters: dose 10 mg/kg, route intraperitoneal; details: in vivo
[5] = Drug concentration in ovariectomized nu/nu mouse plasma assessed (3-(4-morpholinopyrido [3',2':4,5] furo [3,2-d] pyrimidin-2-yl)phenyl)boronic acid at 10 mg/kg, ip measured after 8 hrs by UHPLC-MS analysis; assay type: ADME, organism-based; details: in vivo
[6] = AUC in ovariectomized nu/nu mouse assessed 3-(4-morpholinopyrido [3',2':4,5] furo [3,2-d] pyrimidin-2-yl)phenol at 10 mg/kg, ip measured upto 24 hrs by UHPLC-MS analysis; assay type: ADME, organism-based; parameters: time < 24 hr, dose 10 mg/kg, route intraperitoneal; details: in vivo
[7] = Drug concentration in ovariectomized nu/nu mouse plasma assessed 3-(4-morpholinopyrido [3',2':4,5] furo [3,2-d] pyrimidin-2-yl)phenol at 10 mg/kg, po measured after 3 hrs by UHPLC-MS analysis; assay type: ADME, organism-based; details: in vivo; outline: as §1
[8] = Drug concentration in ovariectomized nu/nu mouse plasma assessed 3-(4-morpholinopyrido [3',2':4,5] furo [3,2-d] pyrimidin-2-yl)phenol at 10 mg/kg, ip measured after 3 hrs by UHPLC-MS analysis; assay type: ADME, organism-based; details: in vivo
[9] = AUC (0 to 24 hrs) in ovariectomized nu/nu mouse assessed 3-(4-morpholinopyrido [3',2':4,5] furo [3,2-d] pyrimidin-2-yl)phenol at 10 mg/kg, po measured upto 24 hrs by UHPLC-MS analysis; assay type: ADME, organism-based; parameters: dose 10 mg/kg, time < 24 hr, route oral; details: in vivo; outline: as §1
[10] = Half life in ovariectomized nu/nu mouse assessed 3-(4-morpholinopyrido [3',2':4,5] furo [3,2-d] pyrimidin-2-yl)phenol at 10 mg/kg, po measured upto 24 hrs by UHPLC-MS analysis; assay type: ADME, organism-based; details: in vivo; outline: as §1
[11] = Drug concentration in ovariectomized nu/nu mouse plasma assessed 3-(4-morpholinopyrido [3',2':4,5] furo [3,2-d] pyrimidin-2-yl)phenol at 10 mg/kg, ip measured after 1 hr by UHPLC-MS analysis; assay type: ADME, organism-based; details: in vivo
[12] = Drug concentration in ovariectomized nu/nu mouse plasma assessed 3-(4-morpholinopyrido [3',2':4,5] furo [3,2-d] pyrimidin-2-yl)phenol at 10 mg/kg, po measured after 24 hrs by UHPLC-MS analysis; assay type: ADME, organism-based; details: in vivo; outline: as §1
[13] = Half life in ovariectomized nu/nu mouse assessed (3-(4-morpholinopyrido [3',2':4,5] furo [3,2-d] pyrimidin-2-yl)phenyl)boronic acid at 10 mg/kg, po measured upto 24 hrs by UHPLC-MS analysis; assay type: ADME, organism-based; details: in vivo; outline: as §1
[14] = Cmax in ovariectomized nu/nu mouse assessed (3-(4-morpholinopyrido [3',2':4,5] furo [3,2-d] pyrimidin-2-yl)phenyl)boronic acid at 10 mg/kg, po measured upto 24 hrs by UHPLC-MS analysis; assay type: ADME, organism-based; parameters: dose 10 mg/kg, route oral; details: in vivo; outline: as §1
MDA-MB-231 = experiment: Antiproliferative activity against human MDA-MB-231 cells assessed as reduction in cell viability incubated for 4 days by coulter counter method; assay type: functional, cell-based; details: MDA-MB-231, 96 h; outline: as §2
[15] = Tmax in ovariectomized nu/nu mouse assessed 3-(4-morpholinopyrido [3',2':4,5] furo [3,2-d] pyrimidin-2-yl)phenol at 10 mg/kg, ip measured upto 24 hrs by UHPLC-MS analysis; assay type: ADME, organism-based; details: in vivo
[16] = Drug concentration in ovariectomized nu/nu mouse plasma assessed (3-(4-morpholinopyrido [3',2':4,5] furo [3,2-d] pyrimidin-2-yl)phenyl)boronic acid at 10 mg/kg, ip measured after 0.5 hrs by UHPLC-MS analysis; assay type: ADME, organism-based; details: in vivo
[17] = Drug concentration in ovariectomized nu/nu mouse plasma assessed (3-(4-morpholinopyrido [3',2':4,5] furo [3,2-d] pyrimidin-2-yl)phenyl)boronic acid at 10 mg/kg, ip measured after 3 hrs by UHPLC-MS analysis; assay type: ADME, organism-based; details: in vivo
PC-3 = experiment: Antiproliferative activity against human PC3 cells assessed as reduction in cell viability incubated for 4 days by coulter counter method; assay type: functional, cell-based; details: PC-3, 96 h
Outline: (§3)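 Cells seeded at 50,000 per well in DMEM with 5% FBS, exposed to six concentrations of compound for 4 days; DMSO as vehicle control. Cell numbers counted on a Coulter counter; survival ratio = treated/vehicle cell count. IC50 taken from dose-response curves. Triplicate experiments, mean ± SD.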

[18] = Drug concentration in ovariectomized nu/nu mouse plasma assessed 3-(4-morpholinopyrido [3',2':4,5] furo [3,2-d] pyrimidin-2-yl)phenol at 10 mg/kg, ip measured after 8 hrs by UHPLC-MS analysis; assay type: ADME, organism-based; details: in vivo
[19] = Stability of compound in cell culture medium assessed as compound hydrolysis measured after 8 hrs; assay type: physicochemical
[20] = Tmax in ovariectomized nu/nu mouse assessed (3-(4-morpholinopyrido [3',2':4,5] furo [3,2-d] pyrimidin-2-yl)phenyl)boronic acid at 10 mg/kg, ip measured upto 24 hrs by UHPLC-MS analysis; assay type: ADME, organism-based; details: in vivo
[21] = Stability of compound in cell culture medium assessed as compound hydrolysis measured after 24 hrs; assay type: physicochemical
[22] = Drug concentration in ovariectomized nu/nu mouse plasma assessed 3-(4-morpholinopyrido [3',2':4,5] furo [3,2-d] pyrimidin-2-yl)phenol at 10 mg/kg, ip measured after 24 hrs by UHPLC-MS analysis; assay type: ADME, organism-based; details: in vivo
A549 = experiment: Antiproliferative activity against human A549 cells assessed as reduction in cell viability incubated for 4 days by coulter counter method; assay type: functional, cell-based; details: A549, 96 h; outline: as §2
[23] = AUC in ovariectomized nu/nu mouse assessed (3-(4-morpholinopyrido [3',2':4,5] furo [3,2-d] pyrimidin-2-yl)phenyl)boronic acid at 10 mg/kg, ip measured upto 24 hrs by UHPLC-MS analysis; assay type: ADME, organism-based; parameters: time < 24 hr, dose 10 mg/kg, route intraperitoneal; details: in vivo
[24] = Half life in ovariectomized nu/nu mouse assessed 3-(4-morpholinopyrido [3',2':4,5] furo [3,2-d] pyrimidin-2-yl)phenol at 10 mg/kg, ip measured upto 24 hrs by UHPLC-MS analysis; assay type: ADME, organism-based; details: in vivo
[25] = Tmax in ovariectomized nu/nu mouse assessed 3-(4-morpholinopyrido [3',2':4,5] furo [3,2-d] pyrimidin-2-yl)phenol at 10 mg/kg, po measured upto 24 hrs by UHPLC-MS analysis; assay type: ADME, organism-based; details: in vivo; outline: as §1
HeLa = experiment: Antiproliferative activity against human HeLa cells assessed as reduction in cell viability incubated for 4 days by coulter counter method; assay type: functional, cell-based; details: 96 h; outline: as §2
[26] = Drug concentration in ovariectomized nu/nu mouse plasma assessed (3-(4-morpholinopyrido [3',2':4,5] furo [3,2-d] pyrimidin-2-yl)phenyl)boronic acid at 10 mg/kg, ip measured after 24 hrs by UHPLC-MS analysis; assay type: ADME, organism-based; details: in vivo
[27] = Stability of compound in cell culture medium assessed as compound hydrolysis measured after 3 hrs; assay type: physicochemical
[28] = Drug concentration in ovariectomized nu/nu mouse plasma assessed 3-(4-morpholinopyrido [3',2':4,5] furo [3,2-d] pyrimidin-2-yl)phenol at 10 mg/kg, po measured after 1 hr by UHPLC-MS analysis; assay type: ADME, organism-based; details: in vivo; outline: as §1
[29] = AUC (0 to 24 hrs) in ovariectomized nu/nu mouse assessed (3-(4-morpholinopyrido [3',2':4,5] furo [3,2-d] pyrimidin-2-yl)phenyl)boronic acid at 10 mg/kg, po measured upto 24 hrs by UHPLC-MS analysis; assay type: ADME, organism-based; parameters: time < 24 hr, dose 10 mg/kg, route oral; details: in vivo; outline: as §1
SK-OV-3 = experiment: Antiproliferative activity against human SKOV3 cells assessed as reduction in cell viability incubated for 4 days by coulter counter method; assay type: functional, cell-based; details: SK-OV-3, 96 h; outline: as §3
[30] = Drug concentration in ovariectomized nu/nu mouse plasma assessed 3-(4-morpholinopyrido [3',2':4,5] furo [3,2-d] pyrimidin-2-yl)phenol at 10 mg/kg, ip measured after 0.5 hrs by UHPLC-MS analysis; assay type: ADME, organism-based; details: in vivo
[31] = Drug concentration in ovariectomized nu/nu mouse plasma assessed (3-(4-morpholinopyrido [3',2':4,5] furo [3,2-d] pyrimidin-2-yl)phenyl)boronic acid at 10 mg/kg, po measured after 24 hrs by UHPLC-MS analysis; assay type: ADME, organism-based; details: in vivo; outline: as §1
[32] = Drug concentration in ovariectomized nu/nu mouse plasma assessed (3-(4-morpholinopyrido [3',2':4,5] furo [3,2-d] pyrimidin-2-yl)phenyl)boronic acid at 10 mg/kg, ip measured after 1 hr by UHPLC-MS analysis; assay type: ADME, organism-based; details: in vivo
[33] = Drug concentration in ovariectomized nu/nu mouse plasma assessed (3-(4-morpholinopyrido [3',2':4,5] furo [3,2-d] pyrimidin-2-yl)phenyl)boronic acid at 10 mg/kg, po measured after 0.5 hrs by UHPLC-MS analysis; assay type: ADME, organism-based; details: in vivo; outline: as §1
[34] = Cmax in ovariectomized nu/nu mouse assessed 3-(4-morpholinopyrido [3',2':4,5] furo [3,2-d] pyrimidin-2-yl)phenol at 10 mg/kg, po measured upto 24 hrs by UHPLC-MS analysis; assay type: ADME, organism-based; parameters: dose 10 mg/kg, route oral; details: in vivo; outline: as §1
[35] = Tmax in ovariectomized nu/nu mouse assessed (3-(4-morpholinopyrido [3',2':4,5] furo [3,2-d] pyrimidin-2-yl)phenyl)boronic acid at 10 mg/kg, po measured upto 24 hrs by UHPLC-MS analysis; assay type: ADME, organism-based; details: in vivo; outline: as §1
[36] = Stability of compound in cell culture medium assessed as compound hydrolysis measured after 0.5 hrs; assay type: physicochemical
[37] = Cmax in ovariectomized nu/nu mouse assessed 3-(4-morpholinopyrido [3',2':4,5] furo [3,2-d] pyrimidin-2-yl)phenol at 10 mg/kg, ip measured upto 24 hrs by UHPLC-MS analysis; assay type: ADME, organism-based; parameters: dose 10 mg/kg, route intraperitoneal; details: in vivo
[38] = Drug concentration in ovariectomized nu/nu mouse plasma assessed 3-(4-morpholinopyrido [3',2':4,5] furo [3,2-d] pyrimidin-2-yl)phenol at 10 mg/kg, po measured after 8 hrs by UHPLC-MS analysis; assay type: ADME, organism-based; details: in vivo; outline: as §1
[39] = Stability of compound in cell culture medium assessed as compound hydrolysis measured after 1 hr; assay type: physicochemical

Cp [1]: 516.2 ng/mL
Cp [2]: 354.2 ng/mL
Cp [3]: 709.2 ng/mL
Cmax [4]: 44.5 ng/mL
Cp [5]: 17.2 ng/mL
AUC [6]: 32.3 ng·h/mL
Cp [7]: 6.5 ng/mL
Cp [8]: 1.3 ng/mL
AUC [9]: 88.2 ng·h/mL
t1/2 [10]: 6.5 h
Cp [11]: 5.4 ng/mL
Cp [12]: 0.7 ng/mL
t1/2 [13]: 9.2 h
Cmax [14]: 709.2 ng/mL
Tmax [15]: 0.5 h
Cp [16]: 30.6 ng/mL
Cp [17]: 28 ng/mL
Cp [18]: 1 ng/mL
Drug degradation [19]: 0 µM
Tmax [20]: 1 h
Drug degradation [21]: 0 µM
Cp [22]: 0.4 ng/mL
AUC [23]: 400.9 ng·h/mL
t1/2 [24]: 12.4 h
Tmax [25]: 1 h
Cp [26]: 6.5 ng/mL
Drug degradation [27]: 0 µM
Cp [28]: 8.2 ng/mL
AUC [29]: 8879.9 ng·h/mL
Cp [30]: 14.9 ng/mL
Cp [31]: 106.4 ng/mL
Cp [32]: 44.5 ng/mL
Cp [33]: 402.8 ng/mL
Cmax [34]: 8.2 ng/mL
Tmax [35]: 1 h
Drug degradation [36]: 0.04 µM
Cmax [37]: 14.9 ng/mL
Cp [38]: 4.1 ng/mL
Drug degradation [39]: 0.01 µM
Compound: CC1(C)OB(c2cccc(-c3nc(N4CCOCC4)c4oc5ncccc5c4n3)c2)OC1(C)C
pIC50 (CWR22R): 6.18
pIC50 (MDA-MB-231): 6.36
pIC50 (PC-3): 6.14
pIC50 (A549): 6.24
pIC50 (HeLa): 5.42
pIC50 (SK-OV-3): 5.88

— ChEMBL document CHEMBL4622914, “Development of a bioavailable boron-containing PI-103 Bioisostere, PI-103BE” (Bioorg Med Chem Lett, 2020)
